Results published in ChEMBL document CHEMBL1123399, “Cardiotonic agents. 3. Synthesis and biological activity of novel 6-(substituted 1H-imidazol-4(5)-yl)-3(2H)-pyridazinones” (J Med Chem, 1986).
Values joined by “and” are separate entries in the source; they are usually repeats but may differ in a detail not shown here. Equal values may be shown once.

Experiments:
Canis familiaris [1] = test: Percent change in heart rate in anesthetized dogs at 0.1 mg/kg; type: functional, Canis lupus familiaris
How it was run: (§1)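 Acutely instrumented anesthetized dogs, 30 min control period. Drug in saline or dilute HCl/NaOH diluted with saline, given i.v. cumulatively, 0.1 ml/kg over 1 min. Half-log doses 0.01–1.0 mg/kg, 10-30 min between doses. One compound per dog. Heart rate, aortic pressure and LV dP/dtmax recorded as change from preceding baseline. Values are means of two experiments.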

Canis familiaris [2] = test: Percent change in blood pressure in anesthetized dogs at 0.31 mg/kg; type: functional, Canis lupus familiaris; how it was run: as §1
Canis familiaris [3] = test: Percent change in blood pressure in anesthetized dogs at 0.1 mg/kg; type: functional, Canis lupus familiaris; how it was run: as §1
Canis familiaris [4] = test: Percent change in heart rate in anesthetized dogs at 0.31 mg/kg; type: functional, Canis lupus familiaris; how it was run: as §1
Canis familiaris [5] = test: Percent change in blood pressure in anesthetized dogs at 0.03 mg/kg; type: functional, Canis lupus familiaris; how it was run: as §1
Canis familiaris [6] = test: Percent change in heart rate in anesthetized dogs at 1 mg/kg; type: functional, Canis lupus familiaris; how it was run: as §1
Canis familiaris [7] = test: Percent change in blood pressure in anesthetized dogs at 1 mg/kg; type: functional, Canis lupus familiaris; how it was run: as §1
Canis familiaris [8] = test: Percent change in heart rate in anesthetized dogs at a 0.01 mg/kg; type: functional, Canis lupus familiaris; how it was run: as §1
Canis familiaris [9] = test: Percent change in blood pressure in anesthetized dogs at 0.01 mg/kg; type: functional, Canis lupus familiaris; how it was run: as §1
Canis familiaris [10] = test: Percent change in dP/dtmax (contractility) in anesthetized dogs at 1 mg/kg; type: functional, Canis lupus familiaris; how it was run: as §1
Canis familiaris [11] = test: Percent change in heart rate in anesthetized dogs at 0.03 mg/kg; type: functional, Canis lupus familiaris; how it was run: as §1
Canis familiaris [12] = test: Percent change in dP/dtmax was measured in anesthetized dogs at a dose of 0.01 mg/kg; type: functional, Canis lupus familiaris; how it was run: as §1
[13] = biological target: Phosphodiesterase 3 (Cavia porcellus); test: Inhibition of guinea pig phosphodiesterase type III
[14] = biological target: Phosphodiesterase 3 (Cavia porcellus); test: as above; remark: listed apart in the source
Canis familiaris [15] = test: Percent change in heart rate in anesthetized dogs; type: functional, Canis lupus familiaris; how it was run: as §1
Canis familiaris [16] = test: Percent change in blood pressure in anesthetized dogs 1 mg/kg; type: functional, Canis lupus familiaris; how it was run: as §1

| Compound | IC50 [13] [µM] | IC50 [14] [µM] | Change (Canis familiaris [1]) [%] | Change (Canis familiaris [2]) [%] | Change (Canis familiaris [3]) [%] | Change (Canis familiaris [4]) [%] | Change (Canis familiaris [5]) [%] | Change (Canis familiaris [6]) [%] | Change (Canis familiaris [7]) [%] | Change (Canis familiaris [8]) | Change (Canis familiaris [9]) [%] | Change (Canis familiaris [10]) [%] | Change (Canis familiaris [11]) [%] | Change (Canis familiaris [12]) | Change (Canis familiaris [15]) [%] | Change (Canis familiaris [16]) [%] |
| --- | --- | --- | --- | --- | --- | --- | --- | --- | --- | --- | --- | --- | --- | --- | --- | --- |
| Cn1cc(-c2ccc(O)nn2)nc1-c1ccccc1 | – | – | 21.5 | -15.75 | -6.5 | 50.5 | -0.25 | 63.5 | -31.25 | 1.5% | -1.5 | 186 | 9.5 | – | – | – |
| Cl.O=C1CCC(c2cn(Cc3ccccc3)c(-c3ccccc3)n2)=NN1 | – | – | 19 | -4.5 | 0 | 18.5 | -0.5 | 8 | -4.75 | 2% | 1 | 3 | 1.5 | 2.5% and 4.5% and 12.5% and 10.5% | – | – |
| COc1ccc(-c2nc(-c3ccc(O)nn3)cn2C)cc1OC | 75 | – | -0.5 | -1 | 0 | -1 | 1.5 | 0.5 | -4.5 | 1.5% | 0 | 13 | 1 | 3.5% and 6% and 4.5% and 5% | – | – |
| O=C1CCC(c2ccc(-n3ccnc3)cc2)=NN1 [IMAZODAN] | – | – | 6.2 | -13.2 | -5.3 | 19.2 | -4.1 | – | -22.4 | 0% | -0.7 | – | 5.6 | – | 33.8 | – |
| Oc1ccc(-c2cn(Cc3ccccc3)c(-c3ccccc3)n2)nn1 | – | – | -1 | 3 | 8 | 3 | 6.5 | 8 | – | 3% | 8.5 | 55 | -1 | 21% and 29% and 17% and 28% | – | 2 |
| Oc1ccc(-c2ccc(-c3ncc[nH]3)cc2)nn1 | – | – | 31.5 | -26.5 | -26 | 30.5 | -2.5 | – | – | 1.5% | -1 | – | 12.5 | – | – | – |

More lines, main results first:

| IC50 [13] [µM] | IC50 [14] [µM] | Compound | Change (Canis familiaris [1]) [%] | Change (Canis familiaris [2]) [%] | Change (Canis familiaris [3]) [%] | Change (Canis familiaris [4]) [%] | Change (Canis familiaris [5]) [%] | Change (Canis familiaris [6]) [%] | Change (Canis familiaris [7]) [%] | Change (Canis familiaris [8]) | Change (Canis familiaris [9]) [%] | Change (Canis familiaris [10]) [%] | Change (Canis familiaris [11]) [%] | Change (Canis familiaris [12]) | Change (Canis familiaris [15]) [%] | Change (Canis familiaris [16]) [%] |
| --- | --- | --- | --- | --- | --- | --- | --- | --- | --- | --- | --- | --- | --- | --- | --- | --- |
| 38 | – | Cn1c(C2=NNC(=O)CC2)cnc1-c1ccccc1 | 4.5 | 0 | 1.5 | 5 | 1.75 | 5.5 | -2.25 | 3% | 1.75 | 30.5 | 3.5 | 7% and 10% and 11% and 16.5% | – | – |
| 12.1 | – | Cn1cc(C2=NNC(=O)CC2)nc1-c1ccccc1 | 29.5 | -23.2 | -11.8 | 34 | -5 | 29.5 | -31.8 | 3.5% | -1.2 | 95 | 13 | – | – | – |
| – | 128 | COc1ccc(-c2nc(C3=NNC(=O)CC3)cn2C)cc1OC | 1.5 | 0 | -0.25 | 5 | -1.25 | 8.5 | 1.5 | 2.5 | -1 | 0 | 0.5 | 2% and 2.5% and 9.5% | – | – |
| 160 | – | Cn1c(-c2ccc(O)nn2)cnc1-c1ccccc1 | -1.5 | -0.25 | -1.75 | -3 | 0.75 | -1.5 | -2.5 | -0.5% | 1.5 | 17 | -1 | – | – | – |
